HCT116 bCat-KO: beta-catenin-lacking colon tumor cell growth suppression; HCT116 beta-catenin knockout viability, CellTiter-Glo, 60 h; active compounds read low; viability, % at 10 µM; hit rate 1.5% among 140,000; AID 818;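 active = viability at or under a set limit, the compound median less 4 SD, cut at about 6% in these data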;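 note: 0% = Hyamine 1622 control at 20 µM and 100% = untreated cell control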
Fibroblast inh: blocks proliferation of human lung fibroblasts | LL 47 human lung fibroblast viability, ATP luminescence; active compounds read low | viability, % at 10 µM | hit rate 1.1% among 85,000;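 active = viability at or below 50% in the single dose screen; inactive = viability above 50%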;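 note: compound exposure lasted 72 h before the ATP readout; 100% = median luminescence of untreated cell-only wells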
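Test system: LL 47 human lung fibroblasts / Incubation: 72 h compound exposure at 37 °C after overnight plating / Technique: luminescent ATP detection, CellTiter-Glo / Compound dosing: 0.1% DMSO in all compound wells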
HCT116 PTEN-null: suppresses growth of cells with PTEN deletion | hit rate 1.2% among 140,000 | AID 827 | viability, % at 10 µM | HCT116 PTEN-null viability, CellTiter-Glo, 60 h; active compounds read low;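 active = viability at or below a set limit, 4 SD under the median of all tested compounds, cut at about 3.7% in these data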;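 note: PTEN knockout HCT116 line with beta catenin targeted HCT116 as companion control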
H69AR inhibit: growth inhibitors of human H69AR lung tumor cells. H69AR lung tumor viability, ATP luminescence, 72 h; active compounds read low. hit rate 6% among 85,000. viability, % at 10 µM. AID 598;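 active = viability at or below 40%; inactive = viability above 40%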;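 note: multidrug resistant small cell line overexpressing MRP-1 efflux transporter; 100% = mean luminescence of untreated control wells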
HUVEC inhibit: inhibitors of human endothelial cell proliferation | HUVEC proliferation, CellTiter-Glo luminescence, 72 h; active compounds read low | viability, % at 10 µM (by protocol) | hit rate 1.1% among 86,000 | AID 648;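 active = viability at or below 30%; inactive = viability above 30%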;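 note: 100% = median luminescence of DMSO-only cell control wells on each plate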
Starred values were filed as active, the others as inactive; nt = not tested or not shown. This excerpt belongs to a sample that is enriched for hits.

SMILES | HCT116 bCat-KO | Fibroblast inh | HCT116 PTEN-null | H69AR inhibit | HUVEC inhibit
C(=C\c1ccccc1)/CSc1nnc(-c2ccccc2)n1Cc1ccco1 | 10 | 47* | 12 | 18* | 43
O=C(NCCN1CCOCC1)c1cc(=O)[nH]c2ccc(Br)cc12 | 94 | 104 | 84 | 89 | 89
O=C(CCn1cccc1)NC1CCCc2ccccc21 (centres undefined) | 97 | 105 | 96 | 87 | 90
COC(=O)CSc1nnc(CNC(=O)c2ccc(S(=O)(=O)N3CCCCC3)cc2)n1C | 92 | 102 | 112 | 91 | 97
Nc1ccc2nc(-c3ccc(N)c(Cl)c3)[nH]c2c1 | 66 | 105 | 65 | 50 | 86
O=C(CSc1ccc2ccccc2c1)Nc1nc2ccccc2[nH]1 | 94 | nt | 101 | nt | nt
CCCC/C(C)=N\NC(=O)CNS(=O)(=O)c1ccc([N+](=O)[O-])cc1 | 0.5* | nt | 0.4* | nt | nt
Nc1nc2ccc(S(=O)(=O)N3CCCCC3)cc2s1 | 91 | 47* | 83 | 0.7* | 82
COC(=O)C1=C(C)NC(=O)CC1c1cc2c(cc1Br)OCO2 (centres undefined) | 90 | 100 | 77 | 97 | 94
CCCc1nnc(NC(=O)CCC(=O)NC2CCCc3ccccc32)s1 (centres undefined) | 92 | nt | 99 | nt | nt
C/C(N)=C(/C#N)C(=O)COC(=O)c1cc(-c2cccc3ccccc23)nc2ccccc12 | 70 | nt | 66 | nt | nt
CN(C)c1ccc2c(c1)OC(N)=C(C#N)C2c1cccc(F)c1 (centres undefined) | 10 | 55 | 9 | 25* | 31
CCOC(=O)/C=C/C(=O)Nc1cccc([N+](=O)[O-])c1 | 91 | nt | 105 | nt | nt
COc1ccc(-c2cc(N)n(S(=O)(=O)c3c(F)c(F)c(F)c(F)c3F)n2)cc1OC | 5.7* | 2.6* | 2.1* | 1.4* | 2.2*
N#Cc1ccc(-c2ccco2)nc1SCC(=O)c1ccc(Cl)cc1 | 68 | 93 | 69 | 6.2* | 38
CCOC(=O)c1cnc(-n2nc(C)cc2C)nc1N(CC)CC | 59 | 87 | 84 | 36* | 99
CCNC1=C(Cl)C(=O)c2ccccc2C1=O | 19 | 69 | 31 | 41 | 101
CN(C)c1ccc(/C=C/C(=O)c2ccccc2)cc1[N+](=O)[O-] | 1.8* | nt | 1.4* | nt | nt
CCN1C(=O)C(O)(CC(=O)c2ccc3c(c2)OCCO3)c2ccccc21 (centres undefined) | 104 | 97 | 93 | 103 | 100
Fc1ccc2c(Cl)c(-c3nnc(-c4cccs4)o3)sc2c1 | 95 | 24* | 68 | 12* | 51
Fc1cccc2sc(Nc3nc4cc5c(cc4s3)OCCO5)nc12 | 71 | nt | 84 | nt | nt
CCOC(=O)c1oc2c(CN3CCN(C)CC3)c(O)ccc2c(=O)c1-c1ccccc1OC | 96 | 102 | 107 | 88 | 94
O=C(CSC1=NCCS1)Nc1nc2c(s1)CCCC2 | 87 | 99 | 94 | 17* | 73
CCCCC(CC)Cn1c2nc3ccccc3nc2c2c(=N)oc(C)nc21 (centres undefined) | 4.5* | 75 | 2.5* | 90 | 2.5*
CCOc1cc(C2Nc3cccc4cccc(c34)N2)ccc1O | 89 | 98 | 94 | 36* | 61
SMILES | HCT116 bCat-KO | Fibroblast inh | HCT116 PTEN-null | H69AR inhibit | HUVEC inhibit
CN(CC(=O)Nc1nc2ccccc2s1)S(=O)(=O)c1ccc(Br)cc1 | 83 | 91 | 62 | 95 | 84
COc1ccc(CN(CC2CCCO2)C(=O)CN2C(=O)C(C)Oc3ccc(C)cc32)cc1OC (centres undefined) | 75 | 103 | 74 | 40* | 72
Cc1cc(OCc2nc(-c3ccc(NC(=O)c4cccnc4)cc3)no2)ccc1Cl | 52 | nt | 70 | nt | nt
Nc1cc(=O)[nH]c(SCc2nc3ccccc3n2Cc2ccccc2)n1 | 89 | 104 | 84 | 90 | 96
CCOc1ccc2nc(NCCCO)[nH]c2c1 | 85 | 94 | 94 | 89 | 90
Cc1cccc(NC(=O)c2oc3ccc(S(=O)(=O)N4CCOCC4)cc3c2C)c1C | 86 | 103 | 75 | 35* | 71
Cc1ccc(NC2=C/C(=N/S(=O)(=O)c3cccs3)c3ccccc3C2=O)cc1 | 1.2* | nt | 0.5* | nt | nt
N#Cc1cc(Oc2cccc3cccnc23)c(-n2nnc3ccccc32)cc1C#N | 13 | 84 | 22 | 18* | 72
O=C1c2[nH]nc(-c3ccccc3O)c2C(c2ccc(F)cc2)N1CC1CCCO1 (centres undefined) | 89 | 86 | 81 | 64 | 100
CCOC(=O)COc1ccc2nsnc2c1Cl | 82 | 115 | 96 | 84 | 99
O=C(O)CCC(=O)CCC(=O)c1ccc(Cl)cc1 | 86 | 115 | 86 | 74 | 101
CCc1cccc(CC)c1NC(=O)c1ccccc1CCc1ccccc1 | 80 | nt | 80 | nt | nt
Fc1ccc(Oc2nc(-c3ccccc3)nnc2C(F)(F)F)cc1 | 90 | nt | 95 | nt | nt
CC1(C)Cc2c(C#N)c(NCc3ccco3)nc(-c3ccco3)c2CO1 | 72 | 76 | 75 | 20* | 50
COc1ccc(C)cc1NC(=O)CC(O)(C(F)(F)F)C(F)(F)F | 96 | 97 | 90 | 74 | 87
CC(C)c1nc(SCC(=O)Nc2ccc3c(c2)OCCO3)c2c(=O)n(C)c(=O)n(C)c2n1 | 76 | 106 | 81 | 31* | 75
COc1ccc(C(CNC(=O)c2ccccc2C)N2CCCC2)cc1 (centres undefined) | 86 | nt | 86 | nt | nt
CC(=O)OCCCNc1cc(Sc2ccc(Cl)cc2)c2nonc2c1[N+](=O)[O-] | 1.5* | nt | 1.6* | nt | nt
O=C(C1CCCCC1)N1CCC(c2nc3c(nnn3Cc3ccccc3Cl)c(=O)[nH]2)CC1 | nt | 89 | nt | 39* | 64
COc1cccc(C(=O)N/N=C(/c2ccccc2)c2ccccn2)c1 | 5.0* | nt | 1.9* | nt | nt
Cc1cc(-n2[nH]c(C)c(C)c2=O)nc(-c2ccccc2O)n1 | 18 | 66 | 13 | 16* | 76
FC(F)(F)c1ccc(N2CCN(c3ncnc4c3nnn4Cc3ccccc3)CC2)nc1 | 85 | 95 | 96 | 40* | 57
CCOC(=O)c1cc2c(N)c(C(=O)c3cc(C#N)c(SC)nc3C)sc2nc1C | 66 | nt | 17 | 16* | 42
O=C(O)CC(Cc1ccccc1)c1ccc2c(c1)OCO2 (centres undefined) | 88 | 103 | 84 | 105 | 93
Cc1ccc(C(c2ccc(C)o2)c2cccc([N+](=O)[O-])c2O)o1 | 88 | 106 | 86 | 96 | 107
CC(=O)Nc1ccc(S(=O)(=O)N2CCSC2c2ccccc2Cl)cc1 (centres undefined) | 88 | 95 | 89 | nt | 92
